From PubChem
SENP1 FRET inh: blocks the human SENP1 SUMO protease catalytic domain. recombinant SENP1 catalytic domain, CyPet-SUMO1-YPet FRET cleavage. inhibition, % at 10 µM. AID 624204. 360,000 tested, 0.21% active;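 active = inhibition at least 30% at 10 µM, raw YFP signal under a set limit, fluorescence ratio 0.5 to 1.5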;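 also: 0% = enzyme with DMSO and 100% = no enzyme wells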
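system = hSENP1 catalytic domain, recombinant | reagent = SFCypet-SUMO1-SFYpet substrate at 25 nM | doses = one dose per compound, 10 µM, 0.5% DMSO | incubation = enzyme reaction for 50 min at room temperature, dark | measured by = FRET, CFP and YFP emission | controls = no-enzyme low, enzyme-DMSO high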
FAS TE block: inhibitors of human fatty acid synthase thioesterase domain. P49327. recombinant FAS-TE, OMFH fluorogenic substrate, fluorescence endpoint. inhibition, % at 15 µM. 360,000 tested, 0.67% active;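 active = compounds whose normalised, plate-corrected inhibition of enzyme fluorescence in the single-dose primary screen is 50% or more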;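 also: 0% = DMSO with enzyme and 100% = substrate without enzyme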
hiPSC survival: increases survival of single human iPS cells | hiPSC single-cell survival, ATPlite luminescence; 100% = ROCK inhibitor wells, 0% = DMSO | AID 602274 | survival enhancement, % at 20 µM | 360,000 tested, 0.044% active; in the data active = survival enhancement above about 18%;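 also: cells exposed to compounds for 16 hours before the ATP read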
H9c2 protect: modulators protecting cardiomyocytes from myocardial damage; H9c2 cardiomyocytes, H2O2 injury protection, ATPLite, 2 h; protection from H2O2 cell death, % at 20 µM; 360,000 tested, 0.63% active;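 active = compounds giving at least 50% protection of heart cells from peroxide-induced death in the single-dose screen, raw or plate-pattern-corrected value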;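 also: 0% = DMSO wells with peroxide and 100% = DMSO wells without peroxide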
Arr AP2 block: human beta-arrestin and AP2 interaction inhibition. FITC-arrestin peptide / GST-AP2 beads, flow cytometry; AP2 beta2 appendage carries R879A mutation. inhibition, % at 10 µM. 340,000 tested, 0.31% active;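 active = inhibition above a set limit, near 3 SD of compounds lacking own fluorescence, cut at about 54% in these data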;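 also: plate controls were DMSO wells for no effect and 5 µM unlabelled arrestin peptide for full effect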
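Test system: GST-tagged AP2 beta2-adaptin appendage (R879A) on 4 µm glutathione beads; also added: fluorescein-tagged arrestin peptide at 50 nM final; timing: 12 min plus 1 h, RT; signal: flow cytometry, FL1 (488/535 nm); read-out: percent drop in bead-associated FITC signal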
NR3A LBD binder: NR3A (human) ligand-binding domain modulation; NR3A LBD differential scanning fluorimetry, Tm shift; 0% = protein alone, 100% = glycine-bound protein; Tm shift relative to glycine control, % at 25 µM; 340,000 tested, 2.5% active;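 active = melting temperature shift of at least 10% of the positive control shift, at one fixed dose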
* = called active by the depositor; · = no result shown. A selection: hits, their analogues and other compounds. The true share with any hit is near 4%.

SMILES | SENP1 FRET inh | FAS TE block | hiPSC survival | H9c2 protect | Arr AP2 block | NR3A LBD binder
CCOC(=O)C1=C(C)NC(C)=C(C(=O)OCCNC(=O)c2cccnc2)C1c1cccc([N+](=O)[O-])c1 (stereo not drawn) | -0.1 | 6.4 | 1.1 | 69.2* | -2.4 | -0.6
COc1cccc(C(O)c2nc(-c3ccc(OC)nc3)cs2)c1 (stereo not drawn) | 3.0 | -1.8 | -2.1 | 0.7 | · | ·
CCOC(=O)c1c(-c2ccc(C)cc2)csc1NC(=O)/C(C#N)=C/c1ccc(O)c(OC)c1 | -25.9 | -4.6 | 1.4 | 28.6 | 43.9 | 20.2*
COc1c(C)cc(C(O)c2ncc(-c3ccccc3C)[nH]2)cc1C (stereo not drawn) | -0.4 | -0.6 | -1.9 | -2.8 | · | ·
COc1ccc(OC)c(Nc2nc(N(C)c3ccccc3)nc(N)c2[N+](=O)[O-])c1 | 3.3 | 21.3 | 0.7 | 20.2 | 17.1 | 12.1*
CC(C)C[C@H]1CNC(=S)N1CC1CCCN1C[C@H](Cc1ccccc1)N1C[C@H](Cc2ccc(O)cc2)N(CC2CCCCCC2)C1=S (stereo partly drawn) | 2.2 | -115.2 | -2.4 | -24.3 | -9.6 | 29.2*
COc1cc(/C=N/NC(=O)c2cccc([N+](=O)[O-])c2)ccc1OCc1ccccc1 | 0.9 | -10.1 | -1.2 | -1.4 | 11.5 | 22.2*
CN(C)CCCC(C)(O)C(Cc1ccccc1)c1ccccc1 (stereo not drawn) | 0.1 | -14.8 | -1.0 | -2.5 | -7.1 | 14.0*
Cc1ccc(OCC(O)Cn2c3ccccc3c3ccccc32)cc1 (stereo not drawn) | -1.5 | 28.2 | -2.6 | -19.3 | -10.3 | 11.8*
CC1=C(C(=O)N2CCCCCC2)CC(CC(=O)NC2CCCC2)C(=O)N1Cc1ccc(F)cc1 (stereo not drawn) | 1.1 | 1.6 | -0.2 | · | · | ·
CC1Cc2cc(S(=O)(=O)N3CCN(C)CC3)ccc2N1C(=O)C1CC1 (stereo not drawn) | 1.0 | -6.5 | 0.1 | -2.8 | 13.4 | -2.6
CC1(C(=O)NS(=O)(=O)c2cccc(OC(F)F)c2)CCN1C(=O)Cc1ccsc1 (stereo not drawn) | -0.7 | -9.5 | -1.3 | 2.9 | · | ·
Cc1ccnc(NC(=O)c2cccc(OC(F)F)c2)n1 | 1.7 | -8.1 | 0.6 | 1.3 | 12.8 | 0.8
Cc1cccc(C)c1NS(=O)(=O)c1ccc(NC(=O)c2ccc(Cl)c([N+](=O)[O-])c2)cc1 | -0.1 | 44.9 | -4.0 | -21.8 | -1.4 | 18.9*
CCC(C)CN1C(=O)CSCC1(C)C(=O)Nc1ccc2c(c1)OCCO2 (stereo not drawn) | 2.2 | · | · | · | · | ·
COc1ccc([C@@H]2[C@@H]3C(=O)N(C(C)(C)C)C(=O)[C@@H]3[C@]3(C)C(=O)N(c4ccc(C)cc4)C(=O)N23)cc1 | 1.5 | -3.7 | -1.4 | 6.3 | 7.5 | 0.2
O=C(Nc1nc(OCCN2CCCC2=O)cnc1/C=C\c1ccccc1)c1cc2ccccc2s1 | -10.5 | 31.3 | -0.5 | 7.1 | · | ·
O=C(Nc1ccc(Cl)cn1)c1ccc(-c2cc(Cl)ccc2Cl)o1 | 0.4 | 1.9 | 0.3 | -2.6 | -8.2 | 16.4*
Fc1ccc(Nc2nc3ccccc3s2)cc1 | 0.3 | 3.7 | 0.0 | -8.9 | -13.0 | 19.5*
COc1ccc(-n2c(CN3CCN(c4ccccc4OC)CC3)nc3ccc([N+](=O)[O-])cc3c2=O)c(OC)c1 | 1.4 | 32.0 | -0.4 | 6.9 | -5.0 | 0.0
C=CCn1c(-c2ccccc2)nc2nc3ccccc3nc21 | -11.2 | -1.5 | 9.8 | 4.4 | -2.8 | 0.7
CC1(C(=O)NS(=O)(=O)Cc2cccc(Cl)c2)CCN1C(=O)C/C=C/c1ccccc1 (stereo not drawn) | 0.2 | -8.6 | 3.5 | 1.9 | · | ·
Cc1ccc(O)c(-c2cc(C(=O)Nc3ccc(S(=O)(=O)N4CC(C)OC(C)C4)cc3)[nH]n2)c1 (stereo not drawn) | -0.3 | 0.4 | -4.7 | -24.3 | -1.3 | 34.7*
O=C(Nc1ccc(-c2nc3ccccc3[nH]2)cc1)c1c(F)c(F)c(F)c(F)c1F | 1.8 | 0.6 | -1.2 | 3.5 | -7.2 | 16.2*
O=C(CSc1ccccn1)Nc1ccc2c(c1)oc1ccccc12 | 2.4 | 22.9 | -0.6 | 1.7 | -6.8 | 26.0*
SMILES | SENP1 FRET inh | FAS TE block | hiPSC survival | H9c2 protect | Arr AP2 block | NR3A LBD binder
CCCCn1c(N)c(Br)c(=O)[nH]c1=O | 0.0 | -4.8 | 2.7 | 54.9* | 31.9 | 0.6
CCOC(=O)c1nn(C)c2[nH]c(=O)n(C)c(=O)c12 | 1.7 | -0.6 | 1.2 | -0.4 | -3.8 | 4.7
CCOC(=O)C1CCCN(C(=O)c2ccc(SC(F)(F)F)cc2)CC1 (stereo not drawn) | 0.7 | -1.1 | -0.3 | -8.5 | · | ·
O=S(=O)(c1cccc(C(F)(F)F)c1)N1CCC(c2nc3ccccc3[nH]2)CC1 | 0.3 | 3.5 | 1.7 | -2.1 | 8.5 | 9.0
O=C(O)CCCNc1cc(N2CCN(C(=O)c3ccco3)CC2)c2noc3c2c1C(=O)c1ccccc1-3 | 83.4* | -25.3 | -0.6 | -6.0 | 39.0 | 5.5
CCOc1cc(-c2nc(-c3ccccc3OC)no2)cc(OCC)c1OCC | 2.5 | 30.0 | -1.3 | 3.1 | -7.2 | 11.3*
Cc1cc(Nc2ccccc2C(=O)O)nc2nc3ccccc3c(=O)n12 | -0.2 | -6.5 | -0.4 | 81.0* | 21.0 | 0.3
N#CC(C#N)=C1C=C2C=C(N3CCCCC3)CCC2CC1 (stereo not drawn) | · | · | · | · | · | 21.0*
O=C(/C=C/c1ccccc1Cl)OCC(=O)N1CCc2ccccc21 | 1.4 | 12.2 | -1.1 | -0.2 | · | ·
Cc1cccc(C)c1NC(=O)C(c1cc2ccccc2o1)N1CCC(c2ccccc2)CC1 (stereo not drawn) | 1.8 | · | · | · | · | ·
CCOC(=O)c1c(C)n(C)c2cc(Br)c(OC)cc12 | 0.1 | 6.8 | 0.6 | -7.0 | 3.3 | 10.8*
COc1ccc(NC(=O)Cn2nnc(C(=O)NCc3ccccc3)c2N)cc1Cl | 3.8 | -3.6 | 0.9 | -2.2 | 4.6 | -4.0
CN(CCc1ccccc1)C(C(=O)c1ccc2c(c1)OCO2)c1nnnn1-c1ccccc1NC(=O)OC(C)(C)C (stereo not drawn) | -3.7 | · | · | · | · | ·
COc1ccc2cc1Oc1ccc(cc1)C[C@H]1c3c(cc(OC)c4c3Oc3c(ccc5c3[C@H](C2)N(C)CC5)O4)CCN1C | 3.4 | 66.1* | -3.3 | -20.9 | 4.0 | -13.6
N#Cc1ccc(NC(=O)Nc2cccc(C#N)c2)cc1 | 1.1 | 9.3 | 0.1 | -18.2 | 11.3 | 26.5*
COc1ccc([C@@H]2[C@@H]3C(=O)N(C(C)(C)C)C(=O)[C@@H]3[C@]3(Cc4ccccc4)C(=O)N(c4ccc(C)cc4)C(=O)N23)cc1 | 1.6 | 22.5 | 0.2 | -2.6 | 30.4 | -0.6
COc1ccc(NC(=O)CN(C)C(=O)/C=C/c2cn(-c3ccccc3)nc2-c2ccc(F)cc2)cc1 | 3.6 | 18.7 | 0.7 | -1.4 | 0.9 | 10.4*
COc1ccc(C(C(=O)NCc2ccccc2)N(Cc2ccco2)C(=O)c2cnccn2)cc1 (stereo not drawn) | 0.0 | 3.7 | -0.6 | 15.2 | 3.7 | -0.3
COc1cccc(/C=N/Nc2ncnc3scc(-c4ccccc4)c23)c1OC | -2.6 | 14.3 | 0.0 | 60.0* | -1.3 | -5.3
COc1cc(/C=C/c2ccc3cccc(O)c3n2)cc(Br)c1OC | 9.4 | 15.4 | 0.4 | 80.4* | 2.3 | 8.0
